Assay outcomes deposited in PubChem BioAssay by The Scripps Research Institute Molecular Screening Center.
TCR CD3 inh – human TCR-CD3 binding inhibition; TAMRA-labeled TCR probe fluorescence, biochemical; inhibition, % at 9.4 µM; 0.37% of 360,000 active; AID 651800; in the data active = inhibition above about 19%;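 also: recombinant mutant TCR 2C K166C tagged with TAMRA read by polarization; 0% = receptor in buffer alone and 100% = receptor with positive control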
DDE Tn6 FP inh – inhibitors of Tn6 peptide binding to human fibrin DD(E); Fibrin DD(E) TRITC-Tn6 fluorescence polarization displacement; AID 720509; P02675; inhibition, % at 8.3 µM; 0.21% of 370,000 active;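 active = inhibition above a per-campaign cutoff: mean of compounds within control limits plus 3 SD, cut at about 15% in these data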;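 also: 0% = median of all compound wells on the plate and 100% = blocking peptide control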
HTRA1 inh – inhibitors of human serine peptidase HTRA1. 0.5% of 340,000 active. recombinant HTRA1, FP-rhodamine activity-based probe, fluorescence polarization. inhibition, % at 5.96 µM; in the data active = inhibition above about 36%;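 also: 0% = enzyme with DMSO and 100% = wells lacking enzyme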
Tn7 DDE FP – disrupts Tn7 cyclic peptide binding to fibrin D-Dimer-E complex; FP displacement of FITC-Tn7 peptide from fibrin DD(E); 0% = median of compound wells per plate; AID 720508; inhibition, % at 8.3 µM; 0.13% of 370,000 active;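 active = inhibition above the mean of compounds falling within the control limits plus 3 SD of them, cut at about 14% in these data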;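 also: 0% = plate median of compound wells and 100% = 10 µM Aha-Tn7 peptide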
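Also added: labelled Tn7 tracer, 0.1 µM; Assay system: human fibrin DD(E) protein; Amount: 2 µM fibrin DD(E); Schedule: 10 min compound pre-incubation, 3 h probe incubation at room temperature; Repeats: one replicate per compound; Read-out basis: percent inhibition; Measured by: fluorescence polarization of the labelled Tn7 tracer.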
ABHD4 inh – ABHD4 (mouse) inhibition, primary FP screen | Q8VD66 | purified mABHD4, FP-Rh probe fluorescence polarization | inhibition, % at 8.92 µM | 0.54% of 370,000 active;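 active = inhibition exceeding the mean over every tested compound plus 3 SD, cut at about 30% in these data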;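 also: 0% = plate median of compound wells and 100% = S159A mutant with DMSO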
Target sequence (Q8VD66 whole entry, looked up): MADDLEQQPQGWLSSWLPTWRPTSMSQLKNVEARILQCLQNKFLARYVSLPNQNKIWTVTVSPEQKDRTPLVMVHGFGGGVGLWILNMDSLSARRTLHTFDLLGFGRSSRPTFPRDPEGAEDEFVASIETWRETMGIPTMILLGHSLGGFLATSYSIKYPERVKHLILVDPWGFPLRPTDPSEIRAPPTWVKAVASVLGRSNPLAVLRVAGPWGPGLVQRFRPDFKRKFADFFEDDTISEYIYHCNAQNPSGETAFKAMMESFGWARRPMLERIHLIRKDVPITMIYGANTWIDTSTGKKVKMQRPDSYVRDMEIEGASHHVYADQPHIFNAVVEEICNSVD
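Assay system: mABHD4 protein; medium: HEPES pH 7.0, NaCl, Pluronic buffer; dosing: 8.92 µM, single dose; schedule: 45 min + 60 min at 25 °C; signal: FP readout, ex 525 nm / em 598 nm; read-out: normalized percent inhibition of probe labeling; repeats: single replicate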
ABHD4 confirm – confirmation of mouse ABHD4 inhibitors; shares compounds with ABHD4 inh; purified mABHD4, FP-Rh probe fluorescence polarization; inhibition, % at 8.92 µM; 55% of 1,800 active; AID 720658;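 active = mean inhibition across replicates above the hit cutoff set in the primary screen, cut at about 30% in these data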;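 also: 0% = wild-type ABHD4 with DMSO and 100% = catalytically dead S159A mutant with DMSO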
The depositor's hits bear a star; . = no result given. Compounds with a hit are over-represented: about 1.3% of the library has one in this group of screens.

SMILES | TCR CD3 inh | DDE Tn6 FP inh | HTRA1 inh | Tn7 DDE FP | ABHD4 inh | ABHD4 confirm
COc1ccc(/C=N/NC(=S)Nc2ccccc2[N+](=O)[O-])cc1O | 8 | -2 | 16 | 5 | 44* | 24
O=C(NC(c1ccccc1)c1cc(Cl)c2cccnc2c1O)c1cccnc1 (stereo unspecified) | -7 | -5 | . | -6 | 6 | .
C(=NNc1ccc2ccccc2n1)c1ccccn1 | -5 | -5 | . | 5 | 44* | 12
CC(C)(C)c1ccc(-c2cc(NC(=O)Cc3c[nH]c4ccccc34)ccc2Nc2cccnc2)cc1 | -4 | 5 | . | 5 | 41* | 55*
Cc1cccc(Nc2cc(C)c3c(O)cccc3n2)c1C | -5 | -16 | 9 | -3 | 30* | 42*
CCOC(=O)CSc1nnc(CNC(=O)c2ccc(S(=O)(=O)N3CCCC3)cc2)n1C | -2 | -2 | 6 | 3 | 4 | .
CCOC(=O)C1=C(C)N=c2s/c(=C\c3ccc(O)c([N+](=O)[O-])c3)c(=O)n2C1c1ccccc1OC (stereo unspecified) | -6 | 3 | 21 | -1 | 37* | 63*
COc1ccc(CCNC(=O)COC(=O)c2ccc(Br)o2)cc1OC | 7 | 9 | 3 | 7 | -2 | .
CCc1cc(CNC(=O)CC2C(=O)NCCN2Cc2cccc(OC)c2)on1 (stereo unspecified) | 11 | 7 | -10 | 3 | 1 | .
CC1=NN(c2ccccc2)C(=O)C1=Cc1ccccc1 | 2 | 1 | 1 | 8 | 3 | .
Oc1ccc(NC(=S)Nc2ccccc2)cc1 | 8 | 2 | 5 | 11 | 42* | -7
COc1cc(OC)cc(C(=O)NCc2ccc3c(c2)cc(C)n3C)c1 | -5 | 2 | 1 | 0 | -5 | .
C=C[C@]1(C)C=C2C(=O)[C@@]3(O)OC(=O)[C@@]4(CCCC(C)(C)[C@H]34)[C@@]2(O)CC1 | -8 | -4 | . | -5 | 52* | 3
CCC(C)Sc1cc(-c2nc3ccccn3c2NC2CCCCC2)ccc1OC (stereo unspecified) | 6 | -2 | -21 | 5 | 47* | 45*
CC(SCC(=O)Nc1ccc(F)cc1)c1nc2ccccc2c(=O)[nH]1 (stereo unspecified) | -5 | 0 | 2 | -2 | -2 | .
CCOC(=O)c1c(-c2ccc(-c3ccccc3)cc2)csc1NC(=O)CNCCN(C)C | -9 | -12 | 30 | -3 | 30* | 43*
COc1ccc(C(C)=NNc2ccc([N+](=O)[O-])cc2S(=O)(=O)Nc2ccccc2C(=O)O)c(OC)c1 | -3 | 8 | -130 | 7 | -3 | .
Oc1cccc(-c2nnc(-c3cccc(O)c3)nn2)c1 | 3 | -10 | -1 | 6 | 42* | 60*
COc1ccc(S(=O)(=O)Nc2ccccc2)cc1 | 5 | 0 | 0 | -9 | 1 | .
C#CCN(C[C@H]1[C@H](OC(=O)NCCCCCC)[C@H](OC(=O)NCCCCCC)C[C@@H](C(=O)OC)[C@H]1C(=O)OC)S(=O)(=O)c1ccc(C)cc1 | 5 | 7 | -31 | -9 | 10 | .
CCN(/C=N/c1sc2c(c1C#N)CCCCC2)CC | 1 | -1 | 0 | -1 | 32* | 35*
Cc1nn(Cc2ccccc2)c(Cl)c1/C=C/C(=O)OCC(=O)N1CCCC1=O | 0 | -7 | 4 | 8 | 4 | .
CC(=O)Oc1ccc2c(=O)c(Oc3ccccc3)coc2c1OC(C)=O | 10 | -3 | 28 | -3 | 37* | 15
O=C(CN(C(=O)Cn1nnc(-c2ccccc2F)n1)c1cccc2c1CCCC2)NCc1ccccc1 | 7 | 7 | -22 | -1 | -2 | .
CCOc1ccc(NS(=O)(=O)c2ccc(Cl)c(N=Nc3c(O)[nH]c(=S)[nH]c3=O)c2)cc1Br | -5 | 0 | 15 | -1 | 39* | 52*
SMILES | TCR CD3 inh | DDE Tn6 FP inh | HTRA1 inh | Tn7 DDE FP | ABHD4 inh | ABHD4 confirm
COc1ccccc1N(CN1CCCC1=O)C(=O)c1ccccc1F | -10 | 3 | 7 | -1 | -4 | .
CCOC(=O)c1c(-c2ccccc2)csc1NC(=O)CCN1C(=O)c2ccccc2C1=O | 3 | 6 | -3 | -2 | 0 | .
CCNc1sc(C(=O)c2cccs2)c(N)c1-c1nc2ccccc2s1 | 2 | -4 | 28 | -5 | 33* | 19
O=C(NNC(=O)c1ccncc1)Nc1ccc(Br)cc1 | -3 | 1 | -1 | 7 | 4 | .
NC(Cc1ccc(O)c([N+](=O)[O-])c1)C(=O)O (stereo unspecified) | -2 | 3 | 2 | 9 | 11 | .
CCc1ccc(Nc2n[n+](-c3ccccc3)c(-c3c(Cl)cccc3Cl)s2)cc1 | 4 | -9 | 32 | -2 | 42* | 47*
COc1ccc(CNc2nc3ccccc3n2C)c(OC)c1 | -3 | -4 | -6 | -7 | -4 | .
CC(C)=C1C(=O)NN(c2ccc(C)c(Cl)c2)C1=O | 4 | 4 | 34 | -1 | 37* | 21
COc1ccccc1C(=O)NNC(=O)C(=O)NCc1ccccc1 | 5 | -5 | 5 | -2 | 5 | .
Cc1cc(N/N=C/c2cccc(Cl)c2)nc(NCc2ccccc2)n1 | -5 | -6 | -35 | 3 | 40* | 60*
[O-]C(=C(C(=S)Nc1cccc2ccccc12)[n+]1cccc(CO)c1)c1ccc(Cl)s1 | 0 | 0 | 9 | -3 | 30* | 63*
CN(C)c1ccc(N=C/C=C2\N(C)c3ccccc3C2(C)C)cc1 | -1 | 3 | 19 | -5 | 32* | 8
Oc1ccc(N2CCN(Cc3cc4c(cc3Br)OCCO4)CC2)cc1 | 6 | 7 | 18 | 0 | 34* | 14
O=C(NNc1nc2ccccc2s1)Nc1ccc(F)cc1 | 0 | 1 | 7 | 4 | 38* | 1
CCOC(=O)C(C)Oc1ccccc1C1NC(=O)NC(C)=C1C(=O)Nc1ccc(C)c(C)c1 (stereo unspecified) | -4 | -7 | -8 | -3 | 0 | .
CCC(=O)NC(c1ccco1)c1cc(Cl)c2ccccc2c1O (stereo unspecified) | 5 | -1 | -4 | 0 | 1 | .
O=C(O)c1ccc(N/N=C/c2ccc(-c3ccccc3Cl)o2)cc1 | 0 | -2 | -2 | 1 | 40* | 46*
Cc1cc(/C=N/NC(=O)c2ccncc2)c(C)n1-c1ccccc1 | 8 | 2 | 11 | 1 | 3 | .
COc1cc(NCc2ccccc2O)c2ncccc2c1 | -5 | -1 | 11 | 6 | 1 | .
CCOC(=O)N1CCN(CC(=O)c2ccc(O)cc2O)CC1 | -6 | 6 | 0 | 9 | 5 | .
O=C1C(Nc2ccccc2)=C(N2CCCCC2)C(=O)c2ccccc21 | 3 | 1 | 5 | 3 | 13 | .
Nc1ccc(NC(=O)c2ccccc2)c2c1C(=O)c1ccccc1C2=O | -1 | -3 | 10 | 0 | 13 | .
